Experimental data published in ChEMBL document CHEMBL1240435, “Synthesis of some 3-substituted amino-4,5-tetramethylene thieno[2,3-d][ 1,2,3]-triazin-4(3H)-ones as potential antimicrobial agents” (2010).
Converted amounts (≈) assume the structure as drawn.

Key:
Cryptococcus neoformans [1] = experiment: Antifungal activity against Cryptococcus neoformans after 48 hrs by tube dilution method; type: functional
Candida albicans [2] = experiment: Antifungal activity against Candida albicans after 48 hrs by tube dilution method; type: functional
[3] = test system: Staphylococcus epidermidis; experiment: Antibacterial activity against Staphylococcus epidermidis after 24 hrs by tube dilution method; type: functional
Aspergillus niger [4] = experiment: Antifungal activity against Aspergillus niger after 48 hrs by tube dilution method; type: functional
Staphylococcus aureus [5] = experiment: Antibacterial activity against Staphylococcus aureus after 24 hrs by tube dilution method; type: functional
Aspergillus niger [6] = experiment: Antifungal activity against Aspergillus niger at 50 ug/ml after 48 hrs by agar cup diffusion method; type: functional; conditions: read-out: IZ
Escherichia coli [7] = experiment: Antibacterial activity against Escherichia coli after 24 hrs by tube dilution method; type: functional
Candida albicans [8] = experiment: Antifungal activity against Candida albicans at 50 ug/ml after 48 hrs by agar cup diffusion method; type: functional; conditions: read-out: IZ
Salmonella typhi [9] = experiment: Antibacterial activity against Salmonella typhi after 24 hrs by tube dilution method; type: functional, Salmonella enterica subsp. enterica serovar Typhi; conditions: Salmonella enterica
Staphylococcus aureus [10] = experiment: Antibacterial activity against Staphylococcus aureus at 50 ug/ml after 24 hrs by agar cup diffusion method; type: functional; conditions: read-out: IZ
In short: (§1)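 Compounds dissolved in DMF. A fresh bacterial subculture in isotonic NaCl was mixed into sterile assay medium at 40–45 °C and poured into Petri dishes. Test solution went into marked wells. Plates stood 5 min, were covered for 1 h, then incubated at 37 °C for 24 h. Inhibition zones were measured as the average of three readings.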

[11] = test system: Staphylococcus epidermidis; experiment: Antibacterial activity against Staphylococcus epidermidis at 50 ug/ml after 24 hrs by agar cup diffusion method; type: functional; conditions: read-out: IZ; in short: as §1
Escherichia coli [12] = experiment: Antibacterial activity against Escherichia coli at 50 ug/ml after 24 hrs by agar cup diffusion method; type: functional; conditions: read-out: IZ; in short: as §1
Salmonella typhi [13] = experiment: Antibacterial activity against Salmonella typhi at 50 ug/ml after 24 hrs by agar cup diffusion method; type: functional, Salmonella enterica subsp. enterica serovar Typhi; conditions: Salmonella enterica, read-out: IZ
In short: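 Agar cup diffusion against an ATCC or IMTECH standard strain. The test compound is dissolved in DMF. A fresh bacterial subculture in isotonic NaCl is mixed into sterile medium at 40–45 °C and poured into plates. Solution is added to marked wells, left 5 min, then covered 1 h. Plates are incubated at 37 °C for 24 h. The inhibition zone is the mean of three readings, with ampicillin as reference.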

Cryptococcus neoformans [14] = experiment: Antifungal activity against Cryptococcus neoformans at 50 ug/ml after 48 hrs by agar cup diffusion method; type: functional; conditions: read-out: IZ

Row | Compound | MIC (Cryptococcus neoformans [1]) | MIC (Candida albicans [2]) | MIC [3] | MIC (Aspergillus niger [4]) | MIC (Staphylococcus aureus [5]) | zone of inhibition at 50 µg/mL (Aspergillus niger [6]) | MIC (Escherichia coli [7]) | zone of inhibition at 50 µg/mL (Candida albicans [8]) | MIC (Salmonella typhi [9]) | zone of inhibition at 50 µg/mL (Staphylococcus aureus [10]) | zone of inhibition at 50 µg/mL [11] | zone of inhibition at 50 µg/mL (Escherichia coli [12]) | zone of inhibition at 50 µg/mL (Salmonella typhi [13]) | zone of inhibition at 50 µg/mL (Cryptococcus neoformans [14])
1 | O=c1[nH]nnc2sc3c(c12)CCCC3 | 125 µg/mL (≈ 603 µM) | 50 µg/mL (≈ 241 µM) | 37.5 µg/mL (≈ 181 µM) | 37.5 µg/mL (≈ 181 µM) | 37.5 µg/mL (≈ 181 µM) | 4 mm | 50 µg/mL (≈ 241 µM) | 3 mm | 37.5 µg/mL (≈ 181 µM) |  |  |  |  | 
2 | Cn1nnc2sc3c(c2c1=O)CCCC3 | 125 µg/mL (≈ 565 µM) | 50 µg/mL (≈ 226 µM) | 37.5 µg/mL (≈ 169 µM) | 37.5 µg/mL (≈ 169 µM) | 37.5 µg/mL (≈ 169 µM) | 6 mm | 50 µg/mL (≈ 226 µM) | 4 mm | 37.5 µg/mL (≈ 169 µM) | 16 mm | 18 mm | 12 mm | 14 mm | 
3 | CCn1nnc2sc3c(c2c1=O)CCCC3 | 125 µg/mL (≈ 531 µM) | 50 µg/mL (≈ 212 µM) | 37.5 µg/mL (≈ 159 µM) | 37.5 µg/mL (≈ 159 µM) | 37.5 µg/mL (≈ 159 µM) | 6 mm | 50 µg/mL (≈ 212 µM) | 5 mm | 37.5 µg/mL (≈ 159 µM) | 18 mm | 16 mm | 16 mm | 16 mm | 
4 | O=c1c2c3c(sc2nnn1-c1ccccc1)CCCC3 | 125 µg/mL (≈ 441 µM) | 50 µg/mL (≈ 176 µM) | 25 µg/mL (≈ 88.2 µM) | 37.5 µg/mL (≈ 132 µM) | 25 µg/mL (≈ 88.2 µM) | 6 mm | 37.5 µg/mL (≈ 132 µM) | 4 mm | 37.5 µg/mL (≈ 132 µM) | 20 mm | 17 mm | 12 mm | 12 mm | 
5 | Cc1ccccc1-n1nnc2sc3c(c2c1=O)CCCC3 | 75 µg/mL (≈ 252 µM) | 37.5 µg/mL (≈ 126 µM) | 25 µg/mL (≈ 84.1 µM) | 25 µg/mL (≈ 84.1 µM) | 25 µg/mL (≈ 84.1 µM) | 6 mm | 37.5 µg/mL (≈ 126 µM) | 4 mm | 25 µg/mL (≈ 84.1 µM) | 20 mm | 18 mm | 14 mm | 12 mm | 
6 | Cc1cccc(-n2nnc3sc4c(c3c2=O)CCCC4)c1 | 75 µg/mL (≈ 252 µM) | 37.5 µg/mL (≈ 126 µM) | 25 µg/mL (≈ 84.1 µM) | 25 µg/mL (≈ 84.1 µM) | 25 µg/mL (≈ 84.1 µM) | 8 mm | 37.5 µg/mL (≈ 126 µM) | 4 mm | 25 µg/mL (≈ 84.1 µM) | 24 mm | 20 mm | 14 mm | 14 mm | 6 mm
7 | Cc1ccc(-n2nnc3sc4c(c3c2=O)CCCC4)cc1 | 75 µg/mL (≈ 252 µM) | 37.5 µg/mL (≈ 126 µM) | 25 µg/mL (≈ 84.1 µM) | 25 µg/mL (≈ 84.1 µM) | 25 µg/mL (≈ 84.1 µM) | 8 mm | 37.5 µg/mL (≈ 126 µM) | 5 mm | 25 µg/mL (≈ 84.1 µM) | 28 mm | 28 mm | 20 mm | 18 mm | 5 mm
8 | O=c1c2c3c(sc2nnn1-c1ccc(F)cc1)CCCC3 | 75 µg/mL (≈ 249 µM) | 37.5 µg/mL (≈ 124 µM) | 6.75 µg/mL (≈ 22.4 µM) | 12.5 µg/mL (≈ 41.5 µM) | 6.75 µg/mL (≈ 22.4 µM) | 10 mm | 12.5 µg/mL (≈ 41.5 µM) | 8 mm | 12.5 µg/mL (≈ 41.5 µM) | 32 mm | 32 mm | 26 mm | 24 mm | 8 mm
9 | O=c1c2c3c(sc2nnn1-c1ccccc1Cl)CCCC3 | 50 µg/mL (≈ 157 µM) | 25 µg/mL (≈ 78.7 µM) | 12.5 µg/mL (≈ 39.3 µM) | 12.5 µg/mL (≈ 39.3 µM) | 12.5 µg/mL (≈ 39.3 µM) | 14 mm | 25 µg/mL (≈ 78.7 µM) | 8 mm | 12.5 µg/mL (≈ 39.3 µM) | 30 mm | 30 mm | 24 mm | 20 mm | 9 mm
10 | O=c1c2c3c(sc2nnn1-c1cccc(Cl)c1)CCCC3 | 50 µg/mL (≈ 157 µM) | 25 µg/mL (≈ 78.7 µM) | 12.5 µg/mL (≈ 39.3 µM) | 12.5 µg/mL (≈ 39.3 µM) | 12.5 µg/mL (≈ 39.3 µM) | 13 mm | 25 µg/mL (≈ 78.7 µM) | 8 mm | 12.5 µg/mL (≈ 39.3 µM) | 32 mm | 30 mm | 26 mm | 24 mm | 8 mm
11 | O=c1c2c3c(sc2nnn1-c1ccc(Cl)cc1)CCCC3 | 37.5 µg/mL (≈ 118 µM) | 25 µg/mL (≈ 78.7 µM) | 12.5 µg/mL (≈ 39.3 µM) | 12.5 µg/mL (≈ 39.3 µM) | 12.5 µg/mL (≈ 39.3 µM) | 16 mm | 25 µg/mL (≈ 78.7 µM) | 10 mm | 12.5 µg/mL (≈ 39.3 µM) | 34 mm | 32 mm | 26 mm | 26 mm | 10 mm
12 | O=c1c2c3c(sc2nnn1-c1ccc(F)c(Cl)c1)CCCC3 | 50 µg/mL (≈ 149 µM) | 37.5 µg/mL (≈ 112 µM) | 12.5 µg/mL (≈ 37.2 µM) | 25 µg/mL (≈ 74.5 µM) | 12.5 µg/mL (≈ 37.2 µM) | 10 mm | 25 µg/mL (≈ 74.5 µM) | 7 mm | 12.5 µg/mL (≈ 37.2 µM) | 26 mm | 24 mm | 24 mm | 20 mm | 8 mm
13 | CC1(C)S[C@@H]2[C@H](NC(=O)[C@H](N)c3ccccc3)C(=O)N2[C@H]1C(=O)O [AMPICILLIN] |  |  | 1.56 µg/mL (≈ 4.46 µM) |  | 0.5 µg/mL (≈ 1.43 µM) |  | 4 µg/mL (≈ 11.4 µM) |  | 6.25 µg/mL (≈ 17.9 µM) | 40 mm | 36 mm | 28 mm | 26 mm | 
14 | Clc1ccc(COC(Cn2ccnc2)c2ccc(Cl)cc2Cl)c(Cl)c1.O=[N+]([O-])O (stereo not drawn) [MICONAZOLE NITRATE] | 20 µg/mL | 12.5 µg/mL |  | 10 µg/mL |  | 16 mm |  | 12 mm |  |  |  |  |  | 14 mm
